Compounds with a hit are over-represented: about 4.6% of the library has one in this group of screens.
TAAR1 ag – agonists of human TAAR1. Q96RJ0. CHO RD-HGA16 TAAR1, Fluo-8 calcium fluorescence; vehicle wells 0%, saturating PEA agonist 100%. activation, % at 3 µM. 360,000 compounds, 0.99% hits. AID 624467;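 active = activation above the mean activation of all test compounds in the run plus 3 SD, cut at about 38% in these data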
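Assay system – CHO-derived RD-HGA16 cells with stable Gα16 and human TAAR1 · Compound dosing – one-point dosing at 3 µM (nominal) · Incubation – 17-24 h seeding, 75 min 37 °C dye, 30 min RT · Measured by – kinetic Fluo-8 calcium fluorescence · Control set – DMSO vehicle as 0%, PEA at EC100 as 100% · Repeats – single well for each compound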
CHO parental Ca – signal in parental CHO cells, OX1R antagonist counter-screen. parental CHO-K1, ATP-induced calcium, Fluo-8 fluorescence. 330,000 compounds, 0.63% hits. AID 463079. inhibition, % at 5.6 µM;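 active = inhibition above that plate's mean sample inhibition plus 3 SD, cut at about 26% in these data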;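 note: 0% = ATP-challenged DMSO wells and 100% = DMSO wells without ATP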
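Assay system: parental CHO cells; Read-out basis: percent inhibition of ATP-evoked calcium rise, normalized to controls; Benchmarks: ATP and no-ATP DMSO wells; Compound dosing: single nominal dose of 5.6 µM per compound; Signal: Fluo-8 calcium dye fluorescence; Also added: ATP as calcium-mobilizing challenge; Repeats: singlicate.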
TAAR1 antagonist – antagonists of human TAAR1; Q96RJ0; CHO RD-HGA16 TAAR1, Fluo-8 calcium fluorescence, antagonist; inhibition, % at 3 µM; 360,000 compounds, 1.5% hits; AID 624466;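 active = inhibition above a per-plate cutoff, the mean inhibition of test compounds on that plate plus 3 SD, cut at about 49% in these data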;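 note: 0% = DMSO plus EC80 beta-PEA response and 100% = DMSO alone without agonist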
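test system = CHO RD-HGA16 cells bearing hTAAR1 | replication = singlicate | controls = DMSO-only wells and EC80 β-PEA-stimulated wells | reagent = EC80 β-phenethylamine stimulus | read-out basis = percent inhibition of PEA-evoked calcium signal, max/basal emission ratio | schedule = seeding 17-24 h prior, 75-min 37 °C, 30-min RT dye loading | signal = kinetic Fluo-8 calcium fluorescence measurement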
OX1R antag-1 – antagonists of human orexin 1 receptor; inhibition, % at 5 µM; CHO/OX1R cells, Fluo-8 calcium fluorescence, orexin A; AID 434989; O43613; 330,000 compounds, 0.43% hits;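 active = inhibition above its plate's threshold, mean inhibition of all tested compounds on the plate plus 3 SD, cut at about 37% in these data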;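 note: 0% = orexin A challenge wells and 100% = SB-334867-A antagonist wells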
Target sequence (O43613 whole entry, looked up): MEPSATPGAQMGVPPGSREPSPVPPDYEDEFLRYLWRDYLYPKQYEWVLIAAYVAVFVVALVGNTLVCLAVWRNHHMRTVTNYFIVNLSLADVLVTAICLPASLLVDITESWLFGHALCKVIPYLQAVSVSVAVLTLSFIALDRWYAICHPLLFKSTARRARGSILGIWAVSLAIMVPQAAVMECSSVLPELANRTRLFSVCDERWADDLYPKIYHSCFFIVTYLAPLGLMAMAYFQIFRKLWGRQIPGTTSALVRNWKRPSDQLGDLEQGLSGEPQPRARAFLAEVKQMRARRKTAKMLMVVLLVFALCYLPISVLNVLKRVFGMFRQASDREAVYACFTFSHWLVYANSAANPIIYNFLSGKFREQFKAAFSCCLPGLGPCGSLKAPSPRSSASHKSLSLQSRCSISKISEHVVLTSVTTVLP
GPR7 antag – blocks human GPR7 receptor signaling. GPR7-expressing cells, fluorescence antagonist assay. inhibition, % at 4.4 µM. 290,000 compounds, 1.1% hits. AID 1861; in the data active = inhibition above about 16%, passing the limit was not always enough;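 note: cells stimulated with the agonist NPW; 0% = agonist with vehicle and 100% = vehicle without agonist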
OX1R antag-2 – blocks the human orexin 1 receptor; OX1R-expressing cells, FRET antagonist read-out; inhibition, % at 6.6 µM; 330,000 compounds, 1.8% hits; in the data active = inhibition mostly above about 38%, no sharp cut-off; inactive = mostly below about 40%;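 note: 0% = agonist challenge alone and 100% = reference antagonist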
OX1R HTRF confirm – confirmation of human orexin 1 receptor antagonists, HTRF format; shares compounds with OX1R antag-2; OX1R-expressing cells, HTRF antagonist assay; inhibition, % at 6.6 µM; 1,800 compounds, 49% hits; AID 492964; in the data active = inhibition above about 55%;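 note: CHO cells expressing OX1R stimulated with orexin A at about EC80; 0% = agonist challenge alone and 100% = reference antagonist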
CHO-K1 HTRF – counter-screen: parental CHO-K1 HTRF response. shares compounds with OX1R antag-2. parental CHO-K1 cells, HTRF counterscreen. inhibition, % at 6.6 µM. 1,800 compounds, 48% hits. AID 493232; in the data active = inhibition above about 17%;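 note: 0% = agonist challenge with vehicle and 100% = vehicle alone without agonist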
* marks the source's active call; other numbers are inactive results; . = no result given.

SMILES	TAAR1 ag	CHO parental Ca	TAAR1 antagonist	OX1R antag-1	GPR7 antag	OX1R antag-2	OX1R HTRF confirm	CHO-K1 HTRF
O=C(O)c1ccc(NC(=O)c2ccc3c(c2)C(=O)N(CC2CCCO2)C3=O)cc1 (stereo not given)	6	-5	-14	-16	-1	78*	34	32*
CCOC(=O)N1CCN(c2cc(NCCO)c([N+](=O)[O-])c3nonc23)CC1	0	-4	-3	-16	-9	20	.	.
CCOC(=O)c1oc2ccccc2c1NC(=O)c1cccc(OC)c1	4	-33	-10	-52	-17	9	.	.
COc1cc(/C=C2\OC(=O)c3c(OC)cccc32)ccc1O	12	0	10	-14	-2	79*	58*	13
O=C(Nc1ccc2nccnc2c1)c1cnccn1	0	-10	4	-3	5	132*	42	70*
CCOc1cc(NS(=O)(=O)c2ccc(NC(C)=O)cc2)c(OCC)cc1NC(=O)c1cccs1	6	-11	-4	-12	-6	10	.	.
COC(=O)c1ccc(Cn2c(C)c(C(=O)NCc3ccc([N+](=O)[O-])cc3)sc2=O)o1	21	.	38	.	.	.	.	.
O=c1c[n+]([O-])c2ccccc2n1OCc1c(F)cccc1F	3	-9	3	1	-12	81*	54	53*
NC1=NC[C@@H](Cc2ccc(O)cc2)N1CCCCC1CCCCC1	0	-13	-3	-7	.	24	.	.
COC(=O)c1ccccc1COn1c(=O)c[n+]([O-])c2ccccc21	3	-14	-7	-24	-1	85*	31	29*
Cc1ccc2c(c1)N(CC(=O)NC1CCCCC1C)C(=O)CO2 (stereo not given)	0	-14	16	-12	-6	111*	37	-2
CCCCNC(=O)C1CCC(CNS(=O)(=O)c2cccc3nsnc23)CC1 (stereo not given)	11	-11	-23	-8	-10	41	.	.
O=C1CCCC(O)=C1N=Nc1ccc(C(=O)O)cc1	-2	-4	-9	6	-8	86*	72*	64*
O=C(Nc1nc2ccccc2s1)c1ccccc1	0	-10	16	-20	-6	10	.	.
Cc1ccc(C)c(N(CC(=O)NC(C)(C)C)C(=O)CNC(=O)c2cccs2)c1	7	-15	2	-26	-3	115*	14	3
O=C(C1CCCN(S(=O)(=O)c2ccccc2)C1)N1CCCCC1 (stereo not given)	0	-14	-3	-17	2	28	.	.
N#C/C(=N\Nc1ccc(S(=O)(=O)N2CCc3ccccc32)cc1)C(N)=S	11	7	22	-4	-16	106*	41	21*
COc1ccc(C(=O)COC(=O)Cn2[nH]c(=O)c3ccccc3c2=O)c(OC)c1	2	-9	1	-22	.	18	.	.
CCN1CCN(C(=O)/C=C/c2ccc([N+](=O)[O-])cc2)CC1	1	-1	2	-4	0	97*	44	59*
COc1ccc2cc(CN(CC3CCCO3)S(=O)(=O)c3ccccc3)c(=O)[nH]c2c1 (stereo not given)	19	-12	3	-9	-5	12	.	.
O=C(Nc1c[nH]c(=O)[nH]c1=O)c1ccc([N+](=O)[O-])cc1	3	-5	-8	-6	-4	138*	49	72*
COc1cccc(C=NN(C)c2c([N+](=O)[O-])cc(C(F)(F)F)cc2[N+](=O)[O-])c1O	-1	.	-13	.	.	.	.	.
Cc1ccc(N(C(=O)Cn2nnc3ccccc32)C(C(=O)NC2CCCCC2)c2cn(C)nc2C)cc1 (stereo not given)	0	-8	4	-31	-7	1	.	.
O=C(Nc1cc(S(=O)(=O)Nc2ccccc2Cl)ccc1O)c1cc2c(s1)CCCC2	4	-7	-8	0	-14	51	.	.
COc1ccc([C@@H]2CC=C(C(=O)O)[C@H](c3ccccc3)N2S(=O)(=O)c2ccccc2C)cc1	7	-25	3	-29	.	78*	55*	-3
SMILES	TAAR1 ag	CHO parental Ca	TAAR1 antagonist	OX1R antag-1	GPR7 antag	OX1R antag-2	OX1R HTRF confirm	CHO-K1 HTRF
CC1CCCC/C1=N\Nc1ccc(S(N)(=O)=O)cc1[N+](=O)[O-] (stereo not given)	-1	-6	-9	-5	-4	116*	26	26*
Cc1ccc(CN2CC(C(=O)Nc3ccc(F)c([N+](=O)[O-])c3)CC2=O)cc1 (stereo not given)	0	-11	20	-25	19	20	.	.
Cc1cc(C)c(C)c(S(=O)(=O)N2CCN(C(=O)C3CSC4(C)CCC(=O)N34)CC2)c1C (stereo not given)	.	-27	.	-32	.	19	.	.
NC(=O)C1CCN(C2=C(NS(=O)(=O)c3ccccc3)C(=O)c3ccccc3C2=O)CC1	14	-6	10	-18	9	129*	59*	76*
CC(=O)NCCNC(=O)c1ccc2c(c1)S(=O)(=O)c1ccccc1C2=O	4	-11	6	-32	-18	86*	54	85*
COc1ccc(CNC(=O)C2CCN(S(=O)(=O)c3ccc(N4CCCC4=O)cc3)CC2)cc1	1	.	-16	.	.	.	.	.
C#CCOCCOCCOCCNc1nc(N2CCN(C(=O)Cn3cc(CCO)nn3)CC2)nc(N2CCN(C(=O)[C@H](Cc3ccc(O)cc3)n3cc(CCO)nn3)CC2)n1	13	.	-18	.	.	.	.	.
NC(=O)[C@@H]1CCCCNc2c(F)cc([N+](=O)[O-])cc2C(=O)N[C@@H](CC(=O)O)C(=O)N[C@@H](CCC(=O)O)C(=O)N1	.	11	.	-14	-5	110*	34	33*
CN(C(=O)c1cccc(NC(=O)Cc2ccc(NC(=O)C3CCCN(S(=O)(=O)c4cccc([N+](=O)[O-])c4)C3)cc2)c1)C1CCC1 (stereo not given)	0	.	-14	.	.	.	.	.
Cc1ccn2cc(-c3cccc(NC(=O)c4ccccc4)c3)nc2c1	5	-24	17	-24	11	78*	62*	4
O=c1c2ccccc2nc(/C=C/c2cccc([N+](=O)[O-])c2)n1CCO	14	-5	9	-21	-9	19	.	.
CS(=O)(=O)c1ccc(S(=O)CC(=O)Oc2ccc(Cl)cc2)c([N+](=O)[O-])c1 (stereo not given)	.	-10	.	-6	-11	116*	40	38*
COc1ccc(S(=O)(=O)/C(C#N)=C/Nc2ccc(NC(C)=O)cc2)cc1	3	.	-28	.	-1	.	.	.
O=C(Cc1ccccc1)NCC(=O)OCC(=O)c1ccc([N+](=O)[O-])cc1	4	2	-18	0	8	86*	53	42*
O=C(N/N=C/c1ccncc1)c1cc([N+](=O)[O-])cc([N+](=O)[O-])c1	6	-8	-13	-20	-12	86*	50	74*
O=C(c1cc([N+](=O)[O-])cc([N+](=O)[O-])c1)N1CCOCC1	4	3	15	-2	-5	111*	51	78*

Bioassay records (PubChem BioAssay)
